Measured values as given in ChEMBL document CHEMBL1127492, “Novel potassium channel openers: synthesis and pharmacological evaluation of new N-(substituted-3-pyridyl)-N'-alkylthioureas and related compounds” (1994).
The source made the active and inactive calls. No cut-off for these calls is given here.

What was measured:
Assay type in all cases: functional
[1] = species: Rattus norvegicus; assay: Negative logarithm of the concentration causing a 100% inhibition of spontaneous mechanical activity in rat portal vein is determined in vitro
Procedure, shortened: (§1)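 Rat portal vein strips in buffer (pH 7.2) at 37 °C, gassed 5% CO2 in O2, under 0.5 g tension. Spontaneous contractions recorded isometrically by force-displacement transducer. Strips equilibrated 30 min, then compounds added cumulatively. Values are means of four independent experiments.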

[2] = system: Rattus norvegicus; assay: Maximum percent fall in Systolic blood pressure (SBP) was measured in anesthetized normotensive rat for 30 mins after intravenous (iv) injection at 1 mg/kg dose
Procedure, shortened: (§2)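 Male normotensive rats under anesthesia; compound given as iv bolus via tail vein. Blood pressure and heart rate recorded by pressure transducer coupled to polygraph. Systolic pressure followed for 30 min after injection; value is maximum percent fall in SBP, n = 4.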

[3] = system: Rattus norvegicus; assay: Maximum percent fall in Systolic blood pressure (SBP) was measured in anesthetized normotensive rat for 30 mins after intravenous (iv) injection at 0.3 mg/kg dose; procedure, shortened: as §2
[4] = species: Rattus norvegicus; assay: Negative logarithm of the concentration causing a 100% inhibition of spontaneous mechanical activity in rat portal vein is determined in vitro; No response; procedure, shortened: as §1
[5] = system: Rattus norvegicus; assay: Maximum percent fall in Systolic blood pressure (SBP) was measured in anesthetized normotensive rat for 30 mins after intravenous (iv) injection at 3 mg/kg dose; procedure, shortened: as §2
[6] = system: Rattus norvegicus; assay: Maximum percent fall in Systolic blood pressure (SBP) was measured in anesthetized normotensive rat for 30 mins after intravenous (iv) injection at 0.1 mg/kg dose; procedure, shortened: as §2
[7] = system: Rattus norvegicus; assay: Maximum percent fall in Systolic blood pressure (SBP) was measured in anesthetized normotensive rat for 30 mins after intravenous (iv) injection at 0.03 mg/kg dose; procedure, shortened: as §2

Row | Structure (SMILES) | pEC100 [1] | Decrease in SBP [2] [%] | Decrease in SBP [3] [%] | pEC100 [4] | Decrease in SBP [5] [%] | Decrease in SBP [6] [%] | Decrease in SBP [7] [%]
1 | N#CN/C(=N\C1CC2CCC1CC2)Nc1ccc(N)[n+]([O-])c1 (stereo unspecified) | 5 | 20 | 12 |  |  |  | 
2 | CC(/N=C(\NC#N)Nc1ccc(N)[n+]([O-])c1)C(C)(C)C (stereo unspecified) | 5.5 | 22 | 16 |  |  |  | 
3 | CC(/N=C(\S)Nc1ccc(N2CCCCC2)nc1)C(C)(C)C (stereo unspecified) |  | 10 |  | inactive |  |  | 
4 | CCCC/N=C(\S)Nc1cnccc1N | 3 |  |  |  | 13 |  | 
5 | N#CN=C(Nc1ccc(N)[n+]([O-])c1)N[C@@H]1C[C@H]2CC[C@@H]1C2 | 6 | 16 |  |  |  |  | 
6 | CC(C)(C)[C@H]1CC[C@@H](/N=C(\S)Nc2ccc(N)nc2)CC1 |  | 9 |  | inactive |  |  | 
7 | CC(/N=C(\S)Nc1ccc(NCCN)nc1)C(C)(C)C (stereo unspecified) |  | 3 |  | inactive |  |  | 
8 | Nc1ccc(NC(=S)NC2C[C@H]3CC[C@@H]2C3)cn1 (single isomer, unassigned; 22g) | 7 | 22 | 34 |  |  |  | 
9 | Nc1ncccc1/N=C(\S)NC1CCCCC1 | 4 | 9 |  |  | 21 |  | 
10 | CC(C)(C)/N=C(\NC#N)Nc1ccc(N)nc1 | 6 | 28 | 15 |  |  |  | 
11 | Nc1ccncc1/N=C(\S)NC1CCCCC1 | 5 | 22 |  |  | 27 |  | 
12 | CC1(C)[C@@H]2CC[C@@]1(C)[C@H](NC(=S)Nc1ccc(N)nc1)C2 | 6.5 | 41 |  |  |  | 14 | 
13 | C/N=C(\S)Nc1cnccc1N |  |  |  | inactive | 15 |  | 
14 | CCC(C)(C)/N=C(\S)Nc1ccc(N)nc1 | 5 | 31 | 15 |  |  |  | 
15 | Cc1ccc(N/C(S)=N/C(C)C(C)(C)C)cn1 (stereo unspecified) | 5.7 | 30 | 18 |  |  |  | 
16 | CC(/N=C(\S)Nc1ccc(-n2ccnc2)nc1)C(C)(C)C (stereo unspecified) | 3.7 |  |  |  | 11 |  | 
17 | CC(/N=C(\S)Nc1ccc(NN)nc1)C(C)(C)C (stereo unspecified) | 4 |  |  |  | 26 |  | 
18 | CC(/N=C(\NC#N)Nc1cc[n+]([O-])cc1)C(C)(C)C (stereo unspecified) | 5 |  | 13 |  |  |  | 
19 | Nc1ccc(NC(=S)NC2C[C@H]3CC[C@@H]2C3)cn1 (single isomer, unassigned; 22e) | 7 |  | 41 |  |  | 19 | 
20 | CC1(C)CCCC[C@@H]1/N=C(\S)Nc1ccc(N)nc1 | 5.5 | 26 |  |  |  |  | 
21 | Nc1ccc(N/C(S)=N/[C@H]2CC3C=CC2C3)cn1 (stereo partly specified) | 7 |  | 32 |  |  | 24 | 
22 | C[C@]12CC[C@H](CC1/N=C(\NC#N)Nc1ccc(N)nc1)C2 (stereo partly specified) | 7.5 |  | 33 |  |  | 26 | 
23 | CC(/N=C(\S)Nc1ccc(C#N)nc1)C(C)(C)C (stereo unspecified) | 5.7 |  | 28 |  |  | 13 | 
24 | CC(C)C/N=C(\S)Nc1ccc(N)nc1 | 4.7 | 23 | 12 |  |  |  | 

Row | Structure (SMILES) | pEC100 [1] | Decrease in SBP [2] [%] | Decrease in SBP [3] [%] | pEC100 [4] | Decrease in SBP [5] [%] | Decrease in SBP [6] [%] | Decrease in SBP [7] [%]
25 | CC(/N=C(\S)Nc1ccc(Nc2ccccc2)nc1)C(C)(C)C (stereo unspecified) |  | 5 |  | inactive |  |  | 
26 | Nc1cncc(N/C(S)=N/C2CCCCC2)c1 | 5 | 7 |  |  | 23 |  | 
27 | C[C@]12CC[C@H](C[C@@H]1NC(=NC#N)Nc1ccc(N)[n+]([O-])c1)C2 | 6 | 31 | 18 |  |  |  | 
28 | CC(/N=C(\S)Nc1ccc(N)nc1)C(C)(C)C (stereo unspecified) | 6 | 32 | 29 |  |  |  | 
29 | CC(C)(C)C1CCCCC1/N=C(\S)Nc1ccc(N)nc1 (single isomer, unassigned) | 5 | 12 |  |  |  |  | 
30 | CSc1ccc(N/C(S)=N/C(C)C(C)(C)C)cn1 (stereo unspecified) | 5 |  | 10 |  |  |  | 
31 | CC1(C)CCC[C@H](/N=C(\S)Nc2ccc(N)nc2)C1 | 5 | 25 |  |  |  |  | 
32 | N#CN/C(=N\C1CC2CCC1CC2)Nc1ccc(N)nc1 (stereo unspecified) | 6 |  | 28 |  |  | 17 | 
33 | Nc1ccc(N/C(S)=N/C23CC4CC(CC(C4)C2)C3)cn1 | 6.5 | 24 |  |  |  |  | 
34 | Nc1ccc(N/C(S)=N/C2CCCCC2)cn1 | 5 | 26 |  |  | 35 |  | 
35 | CNc1ccc(N/C(S)=N/C(C)C(C)(C)C)cn1 (stereo unspecified) | 5 | 25 | 8 |  |  |  | 
36 | CC(N/C(=N\C#N)Nc1ccncc1)C(C)(C)C (stereo unspecified) [PINACIDIL ANHYDROUS] | 7 |  | 31 |  |  | 25 | 
37 | CC(/N=C(\NC#N)Nc1ccc(N)nc1)C(C)(C)C (stereo unspecified) | 6 | 30 | 24 |  |  |  | 
38 | C[C@@H]1[C@H](NC(=S)Nc2ccc(N)nc2)CC2C[C@@H]1C2(C)C | 5 | 16 |  |  |  |  | 
39 | CC(/N=C(/NC#N)Nc1cccnc1)C(C)(C)C (stereo unspecified) | 7 |  |  |  |  | 37 | 26
40 | CC1(C)[C@H]2CC[C@](C)(C2)[C@H]1NC(=S)Nc1ccc(N)nc1 | 5.5 | 29 |  |  | 39 |  | 
41 | CC(/N=C(\S)Nc1ccc(Cl)nc1)C(C)(C)C (stereo unspecified) | 5.7 | 41 | 27 |  |  |  | 
42 | CC(C)(C)/N=C(\NC#N)Nc1ccc(N)[n+]([O-])c1 | 4.5 | 19 |  |  | 20 |  | 
43 | CC(/N=C(\S)Nc1ccc(O)nc1)C(C)(C)C (stereo unspecified) | 4 | 7 |  |  |  |  | 
44 | COc1ccc(N/C(S)=N/C(C)C(C)(C)C)cn1 (stereo unspecified) | 5 | 17 |  |  | 30 |  | 
45 | N#CN/C(=N\[C@H]1C[C@H]2CC[C@@H]1C2)Nc1ccc(N)nc1 | 6.5 |  | 32 |  |  | 25 | 
46 | C[C@]12CC[C@H](C[C@H]1NC(=S)Nc1ccc(N)nc1)C2 | 7 |  | 36 |  |  | 27 | 
47 | Nc1ccc(N/C(S)=N/C2CC3CCC2CC3)cn1 (stereo unspecified) | 7 |  | 43 |  |  | 26 | 
48 | CC(/N=C(\S)Nc1ccc(C(N)=O)nc1)C(C)(C)C (stereo unspecified) | 5 | 9 |  |  |  |  | 
